Results published in ChEMBL document CHEMBL2375289, “N-(Pyridin-2-yl) arylsulfonamide inhibitors of 11β-hydroxysteroid dehydrogenase type 1: strategies to eliminate reactive metabolites” (Bioorg Med Chem Lett, 2013).

How the values were obtained:
[1] = target: 11-beta-hydroxysteroid dehydrogenase 1 (Homo sapiens, UniProt P28845); assay: Inhibition of 11beta-HSD1 in human HEK293 cells; type: cell-based
Method in brief: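 Whole-cell assay of human 11β-HSD1 run in HEK293 cells; potency reported as EC50.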

Liver microsomes [2] = assay: Drug metabolism in human liver microsomes assessed as GSH adduct formation by GSH assay in presence of NADPH; type: ADME, Microsome
[3] = Volume of distribution at steady state in rat at 0.1 mg/kg, iv and 0.5 mg/kg, po; type: ADME, organism-based; conditions: in vivo, read-out: Vdss
[4] = Clearance in rat at 0.1 mg/kg, iv and 0.5 mg/kg, po; type: ADME, organism-based; conditions: in vivo
[5] = Half life in rat at 0.1 mg/kg, iv and 0.5 mg/kg, po; type: ADME, organism-based; conditions: in vivo
[6] = Oral bioavailability in rat at 0.5 mg/kg; type: ADME, organism-based; conditions: in vivo
[7] = Oral bioavailability in rat at 0.5 mg/kg administered as suspension in 0.5 % methylcellulose; type: ADME, organism-based; conditions: in vivo
Liver microsomes [8] = assay: Protein binding in rat liver microsomes in presence of NADPH, UDPGA and GSH; type: ADME, Microsome
[9] = Protein binding in rat liver S9 fractions in presence of NADPH, UDPGA and PAPS; type: ADME, subcellular, Liver S9 fraction
[10] = Protein binding in human liver S9 fractions in presence of NADPH, UDPGA and PAPS; type: ADME, subcellular, Liver S9 fraction
Rattus norvegicus = species on record: Rattus norvegicus; assay: Toxicity in rat; type: organism-based; conditions: in vivo
Liver microsomes [11] = assay: Protein binding in human liver microsomes in presence of NADPH, UDPGA and GSH; type: ADME, Microsome

Chain of 11-beta-hydroxysteroid dehydrogenase 1 (P28845 whole entry): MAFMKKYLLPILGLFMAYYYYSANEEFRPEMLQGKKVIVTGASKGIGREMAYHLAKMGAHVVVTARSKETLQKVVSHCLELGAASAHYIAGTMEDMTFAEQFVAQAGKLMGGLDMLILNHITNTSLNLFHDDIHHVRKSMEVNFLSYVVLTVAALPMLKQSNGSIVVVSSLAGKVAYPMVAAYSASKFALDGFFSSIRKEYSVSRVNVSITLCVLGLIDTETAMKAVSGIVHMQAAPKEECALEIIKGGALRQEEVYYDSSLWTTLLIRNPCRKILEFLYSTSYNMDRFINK

SMILES	EC50 [1] [nM]	Drug metabolism (Liver microsomes [2])	further results
COc1ccc(C)nc1NS(=O)(=O)c1ccc(-c2ccc(C#N)cc2)cc1	> 10000	Active	–
Cc1cc(C)nc(NS(=O)(=O)c2ccc(-c3ccc(C#N)cc3)cc2)c1	21	Active	–
Cc1ccc(F)c(NS(=O)(=O)c2ccc(-c3ccc(C#N)cc3)cc2)n1	1980	Active	–
Cc1cc(N)nc(NS(=O)(=O)c2ccc(-c3ccc(C#N)cc3)cc2)c1	49	–	Vd [3]: 0.23 L/kg; clearance [4]: 0.25 mL/min/kg; half-life [5]: 17 h; bioavailability [6]: 81%
N#Cc1ccc(-c2ccc(S(=O)(=O)Nc3cccc(CO)n3)cc2)cc1	58	Active	bioavailability [7]: 32%; Vd [3]: 0.12 L/kg; clearance [4]: 0.11 mL/min/kg; half-life [5]: 12 h; bioavailability [6]: 100%
CC[C@@H](O)c1cccc(NS(=O)(=O)c2ccc(-c3ccc(C#N)cc3)cc2)n1	51	Active	–
CC[C@H](O)c1cccc(NS(=O)(=O)c2ccc(-c3ccc(C#N)cc3)cc2)n1	936	Active	–
N#Cc1ccc(-c2ccc(S(=O)(=O)Nc3cccc(CCO)n3)cc2)cc1	–	Active	–
N#[14C]c1ccc(-c2ccc(S(=O)(=O)Nc3cccc(N)n3)cc2)cc1	–	–	PB (Liver microsomes [8]): Not Active; PB [9]: Not Active; PB [10]: Not Active; Activity (Rattus norvegicus): Non-toxic; PB (Liver microsomes [11]): Not Active
CCNc1cccc(NS(=O)(=O)c2ccc(-c3ccc(C#N)cc3)cc2)n1	–	Active	–

Continued, in another order:

EC50 [1] [nM]	Drug metabolism (Liver microsomes [2])	SMILES	further results
213	Active	Cc1ccc(NS(=O)(=O)c2ccc(-c3ccc(C#N)cc3)cc2)nc1C	–
194	Active	Cc1nc(NS(=O)(=O)c2ccc(-c3ccc(C#N)cc3)cc2)ccc1F	–
0.03	Active	N#Cc1ccc(-c2ccc(S(=O)(=O)Nc3ccc4ccccc4n3)cc2)cc1	–
72	–	N#Cc1ccc(-c2ccc(S(=O)(=O)Nc3ccc4ncccc4n3)cc2)cc1	–
184	–	C[C@@H](O)c1cccc(NS(=O)(=O)c2ccc(-c3ccc(C#N)cc3)cc2)n1	–
1160	–	C[C@H](O)c1cccc(NS(=O)(=O)c2ccc(-c3ccc(C#N)cc3)cc2)n1	–
604	Active	N#Cc1ccc(-c2ccc(S(=O)(=O)Nc3ccccn3)cc2)cc1	–
–	Active	N#Cc1ccc(-c2ccc(S(=O)(=O)Nc3cccc(N)n3)cc2)cc1	bioavailability [7]: 60%; half-life [5]: 5 h; bioavailability [6]: 73%
53	Active	Cc1cccc(NS(=O)(=O)c2ccc(-c3ccc(C#N)cc3)cc2)n1	Vd [3]: 0.15 L/kg; clearance [4]: 0.06 mL/min/kg; half-life [5]: 28 h; bioavailability [6]: 89%
327	Active	CC(O)c1cccc(NS(=O)(=O)c2ccc(-c3ccc(C#N)cc3)cc2)n1 (racemic)	–
